# ChEMBL document CHEMBL2157870 (J Med Chem, 2012)
# Assays:
# [1] = system: Mus musculus; experiment: Cmax in CD1 mouse at 20 mg/kg, po; assay type: ADME, organism-based; parameters: dose 20 mg/kg, route oral; conditions: in vivo
# Method in brief: (§1)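 Female CD-1 mice, 8 weeks old, were given a single oral gavage dose as a suspension in 0.5% methylcellulose in sterile water. Blood was taken from three mice per time point (5 min–24 hr) into K3EDTA and processed to plasma. After acetonitrile protein precipitation, samples were analysed by LC-MS/MS with a warfarin internal standard. Noncompartmental analysis used linear-up/log-down trapezoidal AUC and at least three non-zero concentrations after Tmax.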
# [2] = Apparent volume of distribution during terminal phase in CD1 mouse at 200 mg/kg, po; assay type: ADME, organism-based; parameters: dose 200 mg/kg, route oral; conditions: in vivo, read-out: Vz/F; method in brief: as §1
# [3] = Solubility of the compound in PBS at 10 mM after 18 hrs by UV spectroscopic analysis; assay type: physicochemical
# [4] = system: Mus musculus; experiment: Cmax in CD1 mouse at 200 mg/kg, po; assay type: ADME, organism-based; parameters: dose 200 mg/kg, route oral; conditions: in vivo; method in brief: as §1
# [5] = system: Mus musculus; experiment: Tmax in CD1 mouse at 20 mg/kg, po; assay type: ADME, organism-based; parameters: dose 20 mg/kg, route oral; conditions: in vivo; method in brief: as §1
# [6] = Intrinsic clearance in […] mouse liver microsomes at 2 mM; assay type: ADME, Microsome; conditions: read-out: CLH
# [7] = system: Mus musculus; experiment: Tmax in CD1 mouse at 200 mg/kg, po; assay type: ADME, organism-based; parameters: dose 200 mg/kg, route oral; conditions: in vivo; method in brief: as §1
# [8] = system: Mus musculus; experiment: AUC (0 to infinity) in CD1 mouse at 200 mg/kg, po; assay type: ADME, organism-based, Plasma; parameters: time infinity, dose 200 mg/kg, route oral; conditions: in vivo; method in brief: as §1
# [9] = target: T1, ATP-sensitive inward rectifier potassium channel 11 (Homo sapiens, UniProt Q14654); experiment: Inhibition of Kir6.2 by patch clamp assay
# T1 sequence (Q14654 whole entry): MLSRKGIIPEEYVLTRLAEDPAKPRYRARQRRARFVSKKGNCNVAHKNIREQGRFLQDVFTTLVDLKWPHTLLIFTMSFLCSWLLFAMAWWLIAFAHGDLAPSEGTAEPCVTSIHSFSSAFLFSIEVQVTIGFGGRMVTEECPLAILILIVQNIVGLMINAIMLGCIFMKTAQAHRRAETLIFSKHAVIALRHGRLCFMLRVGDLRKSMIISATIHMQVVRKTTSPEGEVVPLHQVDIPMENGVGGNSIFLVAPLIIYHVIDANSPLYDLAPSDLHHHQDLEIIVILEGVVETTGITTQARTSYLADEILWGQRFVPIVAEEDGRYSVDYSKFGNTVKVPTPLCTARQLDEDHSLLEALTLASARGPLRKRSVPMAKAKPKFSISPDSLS
# [10] = system: BJ; experiment: Cytotoxicity against human BJ cells at 25 uM after 72 hrs by celltiter-glo assay; assay type: cell-based
# [11] = system: Plasmodium falciparum; experiment: Antimalarial activity against Plasmodium falciparum 3D7 after 72 hrs by MSF assay; assay type: functional, organism-based; conditions: 3D7, 72 h
# [12] = Permeability of the compound at 10 uM at pH 7.4 by PAMPA; assay type: ADME; conditions: pH 7.4, 10 µM
# Method in brief: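 PAMPA: diluted compound in system solution buffer at pH 7.4 was placed in the donor well over a GIT-lipid-painted membrane, with acceptor solution buffer in the acceptor well. The sandwich was stirred for 30 min with the aqueous boundary layer set to 40 μm. Triplicate.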
# [13] = system: Plasmodium falciparum; experiment: Antimalarial activity against Plasmodium falciparum K1 after 72 hrs by MSF assay; assay type: functional, organism-based; conditions: K1, 72 h
# [14] = system: Raji; experiment: Cytotoxicity against human Raji cells at 25 uM after 72 hrs by celltiter-glo assay; assay type: cell-based
# [15] = system: HEK293; experiment: Cytotoxicity against human HEK293 cells at 25 uM after 72 hrs by celltiter-glo assay; assay type: cell-based; conditions: hek293, 72 h
# [16] = system: HepG2; experiment: Cytotoxicity against human HepG2 cells at 25 uM after 72 hrs by celltiter-glo assay; assay type: cell-based; conditions: hepg2, 72 h
# [17] = system: Mus musculus; experiment: AUC (0 to infinity) in CD1 mouse at 20 mg/kg, po; assay type: ADME, organism-based, Plasma; parameters: time infinity, dose 20 mg/kg, route oral; conditions: in vivo; method in brief: as §1
# [18] = target: T2, CYP2D6 (Homo sapiens, UniProt P10635); experiment: Inhibition of CYP2D6 in human liver microsomes at 10 uM after 20 mins by LC-MS/MS analysis relative to control; values are per cent of control
# [19] = target: T2, CYP2D6; experiment: Inhibition of CYP2D6 in human liver microsomes at 1 uM after 20 mins by LC-MS/MS analysis relative to control; values are per cent of control
# [20] = Apparent volume of distribution during terminal phase in CD1 mouse at 20 mg/kg, po; assay type: ADME, organism-based; parameters: dose 20 mg/kg, route oral; conditions: CD1, mouse, in vivo, read-out: Vz/F; method in brief: as §1
# [21] = target: Voltage-gated inwardly rectifying potassium channel KCNH2 (Homo sapiens, UniProt Q12809); experiment: Inhibition of human ERG by patch clamp assay
# [22] = Intrinsic clearance in human liver microsomes at 2 mM; assay type: ADME, Microsome; conditions: read-out: CLH
# [23] = system: Plasmodium berghei; experiment: Antimalarial activity against Plasmodium berghei NK-65 infected in ICR mouse assessed as survival rate at 50 mg/kg, po administered day 3, 4 and 5 post infection; assay type: functional
# Method in brief: (§2)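 Female Swiss outbred ICR mice, 15–20 g, given 1 X 10^6 P. berghei NK-65 infected red cells from donor mice in plasma at day 0 (modified Thompson's test). Patent infection confirmed by tail blood smear on day 3. Oral single daily doses in 0.5% HEC on days 3, 4, 5. Vehicle controls. Survival recorded daily to day 30. Parasitemia from Giemsa thin films on days 3, 6, 13, 20, 27, counting ≥1000 cells.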
# [24] = system: Plasmodium berghei; experiment: Antimalarial activity against Plasmodium berghei NK-65 infected in ICR mouse assessed as survival rate at 100 mg/kg, po administered day 3, 4 and 5 post infection; assay type: functional; method in brief: as §2
# T2 sequence (P10635 whole entry): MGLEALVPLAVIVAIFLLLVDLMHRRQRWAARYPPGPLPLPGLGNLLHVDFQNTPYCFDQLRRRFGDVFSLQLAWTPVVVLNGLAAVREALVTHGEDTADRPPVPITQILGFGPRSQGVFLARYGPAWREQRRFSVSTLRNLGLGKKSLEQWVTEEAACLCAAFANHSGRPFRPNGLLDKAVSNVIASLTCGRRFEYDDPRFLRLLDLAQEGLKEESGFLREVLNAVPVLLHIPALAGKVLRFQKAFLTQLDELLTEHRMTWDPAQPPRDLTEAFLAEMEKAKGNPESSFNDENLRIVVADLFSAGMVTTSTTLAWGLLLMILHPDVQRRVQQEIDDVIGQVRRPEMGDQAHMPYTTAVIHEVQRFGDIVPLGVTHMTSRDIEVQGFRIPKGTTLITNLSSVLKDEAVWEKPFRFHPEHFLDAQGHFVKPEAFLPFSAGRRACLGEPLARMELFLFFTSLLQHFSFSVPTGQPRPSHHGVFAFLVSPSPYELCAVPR
# Chain of Voltage-gated inwardly rectifying potassium channel KCNH2 (Q12809 whole entry): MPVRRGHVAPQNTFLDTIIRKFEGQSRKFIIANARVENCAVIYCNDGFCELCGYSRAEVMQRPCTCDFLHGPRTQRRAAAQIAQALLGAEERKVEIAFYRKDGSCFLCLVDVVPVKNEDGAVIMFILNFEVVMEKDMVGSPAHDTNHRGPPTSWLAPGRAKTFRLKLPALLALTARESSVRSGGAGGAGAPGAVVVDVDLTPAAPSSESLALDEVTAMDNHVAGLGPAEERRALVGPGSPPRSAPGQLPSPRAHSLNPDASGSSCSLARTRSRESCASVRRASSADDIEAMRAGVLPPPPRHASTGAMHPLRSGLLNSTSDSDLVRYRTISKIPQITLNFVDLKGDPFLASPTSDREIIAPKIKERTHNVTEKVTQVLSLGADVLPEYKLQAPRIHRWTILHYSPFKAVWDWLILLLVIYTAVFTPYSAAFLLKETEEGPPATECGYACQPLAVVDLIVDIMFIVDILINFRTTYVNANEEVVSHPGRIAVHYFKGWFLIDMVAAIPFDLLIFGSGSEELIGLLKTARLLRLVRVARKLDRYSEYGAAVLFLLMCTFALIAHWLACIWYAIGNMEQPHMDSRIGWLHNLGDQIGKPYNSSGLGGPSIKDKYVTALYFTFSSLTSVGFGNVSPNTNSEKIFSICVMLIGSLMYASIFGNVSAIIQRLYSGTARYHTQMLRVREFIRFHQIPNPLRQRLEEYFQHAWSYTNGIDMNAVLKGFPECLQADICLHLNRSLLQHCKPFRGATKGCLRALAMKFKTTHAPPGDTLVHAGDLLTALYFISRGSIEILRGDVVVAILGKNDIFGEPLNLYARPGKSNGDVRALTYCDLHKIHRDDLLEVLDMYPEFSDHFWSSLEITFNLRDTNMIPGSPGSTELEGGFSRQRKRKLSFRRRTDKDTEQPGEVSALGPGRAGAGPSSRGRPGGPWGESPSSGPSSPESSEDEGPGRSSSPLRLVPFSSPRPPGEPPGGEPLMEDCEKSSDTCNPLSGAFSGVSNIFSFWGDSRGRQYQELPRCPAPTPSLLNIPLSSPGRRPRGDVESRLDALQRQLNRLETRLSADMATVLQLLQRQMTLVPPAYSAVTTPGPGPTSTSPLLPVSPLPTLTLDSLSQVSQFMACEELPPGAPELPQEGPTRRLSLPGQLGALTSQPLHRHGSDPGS
Cmax [1],Vd/F [2],"solubility at 18 h, 10000 µM [3]",Cmax [4],Tmax [5],Tmax [7],AUC [8],EC90 [11],EC90 [13],SMILES,IC50 [9],Activity [10],Activity [14],Activity [15],Activity [16],"% activity remaining at 20 min, 10 µM [18]","% activity remaining at 20 min, 1 µM [19]",permeability ([12]; BLD = below limit of detection),also measured
98.7 nM,276 L/kg,0.2 µM,908 nM,1 h,1 h,6.17 µM·h,660 nM,310 nM,O=C(CCc1ccccc1)c1cc(F)ccc1OCC(O)CN1CCN(C(c2ccccc2)c2ccccc2)CC1 (configuration not stated),> 5000 nM,Non-toxic,Non-toxic,Non-toxic,Non-toxic,–,–,–,CLint scaled [6]: 34 mL/min/kg; permeability [12]: 0.8 ×10⁻⁶ cm/s
434 nM,982 L/kg,0.2 µM,481 nM,1 h,1 h,3.75 µM·h,2200 nM,420 nM,O=C(CCc1ccccc1)c1cc(F)ccc1OCC(O)CN1CCC(c2ccccc2)CC1 (configuration not stated),–,Non-toxic,Non-toxic,Non-toxic,Non-toxic,34%,73%,BLD,AUC [17]: 1.6 µM·h; EC50 [11]: 1330 nM; EC50 [13]: 260 nM; Vd/F [20]: 224 L/kg
–,–,–,–,–,–,–,–,–,CCN(CC)CCCC(C)Nc1ccnc2cc(Cl)ccc12 (configuration not stated) [CHLOROQUINE],–,–,–,–,–,–,–,–,MST [23]: 17 days; MST [24]: 22 days

SMILES,Cmax [1],Vd/F [2],"solubility at 18 h, 10000 µM [3]",Cmax [4],Tmax [5],Tmax [7],AUC [8],EC90 [11],EC90 [13],IC50 [9],Activity [10],Activity [14],Activity [15],Activity [16],"% activity remaining at 20 min, 10 µM [18]","% activity remaining at 20 min, 1 µM [19]",permeability ([12]; BLD = below limit of detection),also measured
Cc1ccc(N2CCN(CC(O)COc3ccccc3C(=O)CCc3ccccc3)CC2)cc1 (configuration not stated),302 nM,272 L/kg,2.2 µM,866 nM,8 h,0.5 h,6.49 µM·h,1300 nM,640 nM,> 5000 nM,Non-toxic,Non-toxic,Non-toxic,Non-toxic,71%,92%,BLD,IC50 [21]: 4310 nM; CLint scaled [22]: 38 mL/min/kg
